GPR7 antagonist – human neuropeptides B/W receptor 1 antagonism; P48145; inhibition, % at 4.4 µM; 290,000 compounds, 1.1% hits; GPR7-expressing cells, fluorescence antagonist assay; in the data active = inhibition above about 16%, passing the limit was not always enough;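 note: cells stimulated with the agonist NPW; 0% = agonist with vehicle and 100% = vehicle without agonist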
TAAR1 antag – antagonists of human TAAR1; Q96RJ0; CHO RD-HGA16 TAAR1, Fluo-8 calcium fluorescence, antagonist; inhibition, % at 3 µM; 360,000 compounds, 1.5% hits;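 active = inhibition above a per-plate cutoff, the mean inhibition of test compounds on that plate plus 3 SD, cut at about 49% in these data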;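 note: 0% = DMSO plus EC80 beta-PEA response and 100% = DMSO alone without agonist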
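Material: CHO RD-HGA16 cells bearing hTAAR1; compound dosing: one-point dosing, 3 µM nominal final; schedule: dye loading 75 min at 37 °C, then 30 min room temperature; measured by: calcium fluorescence with Fluo-8; control set: vehicle and agonist controls; replication: n of 1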
CHO parental Ca – signal in parental CHO cells, OX1R antagonist counter-screen; inhibition, % at 5.6 µM; 330,000 compounds, 0.63% hits; parental CHO-K1, ATP-induced calcium, Fluo-8 fluorescence; AID 463079;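 active = inhibition above that plate's mean sample inhibition plus 3 SD, cut at about 26% in these data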;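 note: 0% = ATP-challenged DMSO wells and 100% = DMSO wells without ATP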
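Test system: untransfected parental CHO cell line; also added: ATP stimulus; dosing: 5.6 µM, single dose; signal: calcium-sensitive Fluo-8 fluorescence; measure: percent inhibition of ATP-evoked calcium rise, normalized to controls; benchmarks: low control ATP plus DMSO, high control DMSO only; replication: one well per compound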
TAAR1 agonist – agonists of human TAAR1. CHO RD-HGA16 TAAR1, Fluo-8 calcium fluorescence; vehicle wells 0%, saturating PEA agonist 100%. Q96RJ0. activation, % at 3 µM. 360,000 compounds, 0.99% hits;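 active = activation above the mean activation of all test compounds in the run plus 3 SD, cut at about 38% in these data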
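System: CHO-derived RD-HGA16 cells with stable Gα16 and human TAAR1 / Times: 17-24 h plating, Fluo-8 75 min 37 °C, 30 min RT / Technique: calcium-sensitive Fluo-8 signal, excitation 470-495, emission 515-575 nm / Measure: % activation relative to PEA EC100 response / Benchmarks: DMSO and PEA EC100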
OX1R antag-1 – OX1R (human) antagonism | 330,000 compounds, 1.8% hits | O43613 | OX1R-expressing cells, FRET antagonist read-out | inhibition, % at 6.6 µM; in the data active = inhibition mostly above about 38%, no sharp cut-off; inactive = mostly below about 40%;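 note: 0% = agonist challenge alone and 100% = reference antagonist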
Target sequence (O43613 whole entry, looked up): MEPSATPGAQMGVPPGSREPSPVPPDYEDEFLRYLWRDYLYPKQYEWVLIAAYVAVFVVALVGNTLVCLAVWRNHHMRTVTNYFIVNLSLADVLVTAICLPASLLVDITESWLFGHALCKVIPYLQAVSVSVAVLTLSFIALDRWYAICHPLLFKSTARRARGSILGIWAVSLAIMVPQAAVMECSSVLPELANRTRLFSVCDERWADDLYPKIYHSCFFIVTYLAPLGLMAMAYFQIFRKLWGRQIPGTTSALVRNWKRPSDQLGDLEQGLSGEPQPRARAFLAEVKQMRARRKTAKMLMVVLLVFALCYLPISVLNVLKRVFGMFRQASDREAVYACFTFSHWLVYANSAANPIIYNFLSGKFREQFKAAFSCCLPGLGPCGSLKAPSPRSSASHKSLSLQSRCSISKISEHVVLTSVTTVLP
OX1R antag-2 – human HCRTR1 antagonism. inhibition, % at 5 µM. O43613. CHO/OX1R cells, Fluo-8 calcium fluorescence, orexin A. 330,000 compounds, 0.43% hits;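 active = inhibition above its plate's threshold, mean inhibition of all tested compounds on the plate plus 3 SD, cut at about 37% in these data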;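 note: 0% = orexin A challenge wells and 100% = SB-334867-A antagonist wells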
OX1R HTRF confirm – confirmation of human orexin 1 receptor antagonists, HTRF format; shares compounds with OX1R antag-1; 1,800 compounds, 49% hits; inhibition, % at 6.6 µM; OX1R-expressing cells, HTRF antagonist assay; in the data active = inhibition above about 55%;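 note: CHO cells expressing OX1R stimulated with orexin A at about EC80; 0% = agonist challenge alone and 100% = reference antagonist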
CHO-K1 HTRF – counter-screen for OX1R antagonists: effect in parental CHO-K1 cells. 1,800 compounds, 48% hits. shares compounds with OX1R antag-1. HTRF counterscreen. inhibition, % at 6.6 µM. AID 493232; in the data active = inhibition above about 17%;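 note: 0% = agonist challenge with vehicle and 100% = vehicle alone without agonist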
TAAR1 nonsel count – nonselective antagonist in TAAR1 antagonist counter-screen | shares compounds with TAAR1 antag | inhibition, % at 3 µM | counterscreen cell line, calcium fluorescence, antagonist mode | 2,400 compounds, 77% hits; in the data active = inhibition above about 22%;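 note: CHO-Ga16 host cells stimulated with ATP at an EC80 level; 0% = agonist EC80 plus vehicle and 100% = vehicle without agonist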
TAAR1 ant conf – human TAAR1 antagonism, confirmed | TAAR1-expressing cells, fluorescence antagonist read-out | inhibition, % at 3 µM | 2,400 compounds, 40% hits | shares compounds with TAAR1 antag; in the data active = inhibition above about 49%;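 note: CHO-Ga16 host cells challenged with agonist PEA near its EC80; 0% = agonist at EC80 plus vehicle and 100% = vehicle with no agonist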
Ga16 ag counter – counter-screen for TAAR1 antagonists: nonselective Ga16 agonists; activation, % at 3 µM; Ga16-expressing cells, calcium fluorescence, agonist counterscreen; 2,400 compounds, 18% hits; AID 651953; shares compounds with TAAR1 antag; in the data active = activation above about 12%;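 note: 0% = vehicle wells and 100% = saturating stimulus response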
TAAR1 ag counter – activates human TAAR1 in antagonist counter-screen; hTAAR1 cell line, fluorescence activation, agonist mode; 2,400 compounds, 2% hits; shares compounds with TAAR1 antag; activation, % at 3 µM; in the data active = activation above about 37%;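 note: CHO cells stably expressing TAAR1 with calcium dye readout; 0% = DMSO vehicle and 100% = full agonist response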
The depositor's hits bear a star; / = no result given. In the library only some 4.5% were active in any assay of this set; here they are far more common.

SMILES	GPR7 antagonist	TAAR1 antag	CHO parental Ca	TAAR1 agonist	OX1R antag-1	OX1R antag-2	TAAR1 nonsel count	TAAR1 ant conf	Ga16 ag counter	TAAR1 ag counter	others
C[C@H]1CN([C@@H](C)CO)C(=O)CCCn2cc(nn2)CO[C@@H]1CN(C)S(C)(=O)=O	/	-4	/	4	/	/	/	/	/	/
O=P(O)(Cc1ccccc1)c1ccccc1	/	-21	/	1	/	/	/	/	/	/
COc1ccccc1N1CCN(c2nc3ccccc3nc2C(C#N)C(=O)OC(C)C)CC1 (stereo not drawn)	-9	73*	-19	2	48	-41	10	48	2	4
Cc1ccc(-c2csc(N3CCC[C@@H]3C(=O)NCCn3c(-c4ccncc4)nc4ccccc43)n2)cc1	-6	62*	-49	25	33	-35	26*	49*	10	10
O=C1c2ccc(Oc3ccc4c(c3)C(=O)N(CCCO)C4=O)cc2C(=O)N1CCCO	-10	-7	-20	18	136*	-5	/	/	/	/	OX1R HTRF confirm=45;CHO-K1 HTRF=25*
O=Nc1c(-c2c(O)[nH]c3cc(Br)ccc23)[nH]c2ccccc12	0	50*	-20	-3	98*	-14	21	33	-1	-4	OX1R HTRF confirm=79*;CHO-K1 HTRF=26*
O=C1CC(c2ccco2)CC2=C1C1c3ccccc3C(=O)N1c1ccccc1N2 (stereo not drawn)	11	64*	-2	16	15	-28	24*	45	5	8
CCN(CC)Cc1cc(Nc2c3ccccc3nc3c4ccccc4n(C)c23)cc(CN(CC)CC)c1O	/	-33	/	1	/	/	/	/	/	/
COC(=O)[C@]12C[C@H](CC(=O)NCCCCc3ccccc3)C(=O)N(CCC3=CCCCC3)C1=C[C@H](COCc1ccccc1)O[C@@H]2C	/	-10	/	2	/	/	/	/	/	/
N/C(=N\OC(=O)Oc1ccccc1)c1cccc([N+](=O)[O-])c1	-7	5	0	5	51	-5	/	/	/	/
O=c1oc2ccccc2c(Nc2ccccc2)c1CN1CCCCC1	-14	-15	-24	0	8	-23	/	/	/	/
COc1ccccc1OCCCOc1ccc(/C=C2\SC(=O)NC2=O)cc1OC	3	82*	-11	11	78*	-17	34*	53*	9	5	OX1R HTRF confirm=70*;CHO-K1 HTRF=13
O=C(Nc1cccc(-c2nc3ncccc3o2)c1)c1cc2ccccc2o1	-9	61*	-35	16	105*	1	28*	49*	6	7	OX1R HTRF confirm=92*;CHO-K1 HTRF=19*
COc1ccc(Cl)cc1N(CC(=O)NCCSc1ccccn1)S(=O)(=O)c1ccccc1	0	58*	-13	11	79*	10	16	32	5	6	OX1R HTRF confirm=80*;CHO-K1 HTRF=8
O=C(NC1CCCCC1)C1CCCN(S(=O)(=O)c2cccc3cccnc23)C1 (stereo not drawn)	-29	-17	-14	1	17	-22	/	/	/	/
O=C(O)c1cccc(-n2sc3ccccc3c2=O)c1	/	-10	-6	15	-7	-14	/	/	/	/
COc1cc(OC)cc(C(=O)Nc2ccc(-c3nc4ccccc4o3)cc2)c1	-15	64*	-14	14	86*	12	26*	31	2	-1	OX1R HTRF confirm=25;CHO-K1 HTRF=7
